Assay results published in ChEMBL document CHEMBL1148068, “Bistramides A, B, C, D, and K: a new class of bioactive cyclic polyethers from Lissoclinum bistratum” (J Nat Prod, 1994).
Values after ≈ are worked out from the molar mass of the structure shown. Active and inactive are the calls of the source. The rule behind the calls is not given here.

Legend:
[1] = test system: KB; assay: Cytotoxicity against human KB cells after 72 hrs by MTT assay; type: functional, cell-based
Method in brief: (§1)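 Cells were seeded in microtiter plates at 0.1 × 10^3 cells/ml. Growth was estimated at 72 h by MTT conversion to formazan. Values are means of 3 experiments.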

[2] = Cytotoxicity against human NSCLC-N6 cells after 72 hrs by MTT assay; type: functional, cell-based; conditions: NSCLC-N6, 72 h
Method in brief: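 Cells originated from a nude-mouse graft and were cultured in RPMI 1640 with 5% fetal calf serum, penicillin, streptomycin and 2 mM glutamine. They were seeded in microtiter plates at 0.1 × 10^3 cells/ml. Growth was read by MTT-to-formazan conversion at 72 h. Values are means of 3 experiments.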

[3] = test system: P388; assay: Cytotoxicity against mouse doxorubicin resistant P388 cells after 72 hrs by MTT assay; type: functional, cell-based; conditions: P388, 72 h; method in brief: as §1
[4] = Cell cycle arrest in human NSCLC-N6 cells assessed as reduction in accumulation at S phase by flow cytometry; type: functional, cell-based
Method in brief: (§2)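 NSCLC-N6 cells were grown in RPMI 1640 with 5% FCS, penicillin, streptomycin and 2 mM glutamine. 0.8 × 10^3 cells were cultured in flasks with or without compound for 48 h. Medium was removed and cells stained in situ with Vindelov solution. DNA content of 2000 nuclei was measured by flow cytometry to give DNA histograms.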

[5] = test system: HT-29; assay: Cytotoxicity against human HT-29 cells after 72 hrs by MTT assay; type: functional, cell-based; conditions: HT-29, 72 h; method in brief: as §1
[6] = test system: P388; assay: Cytotoxicity against mouse P388 cells after 72 hrs by MTT assay; type: functional, cell-based; conditions: P388, 72 h; method in brief: as §1
[7] = test system: B16; assay: Cytotoxicity against mouse B16 cells after 72 hrs by MTT assay; type: functional, cell-based; conditions: B16, 72 h; method in brief: as §1
[8] = Antitumor activity against human NSCLC-N6 cells xenografted mouse at 20 mg/kg, iv administered as 4 doses measured after 30 days; type: functional
Method in brief: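 Nude mice carried sc NSCLC-N6 xenografts, serially passaged as mechanically dispersed tumour (about 1 g in 4.8 ml saline, 0.2 ml per mouse). Six mice per group were treated once tumours reached 50–200 mm3. Each received 20 mg/kg iv on days 1, 5, 9 and 11 (4 doses), in physiological saline with 2% DMSO.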

[9] = Cell cycle arrest in human NSCLC-N6 cells assessed as accumulation at G1 phase by flow cytometry; type: functional, cell-based; method in brief: as §2
[10] = Antitumor activity against human NSCLC-N6 cells xenografted mouse at 10 mg/kg/day, ip administered for 16 days measured after 30 days; type: functional; conditions: route intraperitoneal
Method in brief: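 NSCLC-N6 tumour maintained by serial sc transplant in nude mice: 0.2 ml of a suspension from about 1 g of mechanically dispersed excised tumour in 4.8 ml sterile saline. Groups of six mice were treated once tumours reached 50–200 mm3. Dosing was 10 mg/kg ip daily on days 1–16, in physiological saline with 2% DMSO.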

[11] = test system: P388; assay: Antitumor activity against mouse P388 cells xenografted mouse at 0.4 mg/kg, ip administered as 3 doses; type: functional; conditions: route intraperitoneal
[12] = Cell cycle arrest in human NSCLC-N6 cells assessed as increase in accumulation at G2M phase by flow cytometry; type: functional, cell-based; method in brief: as §2
[13] = test system: NSCLC-N6; assay: Induction of polyploidy in human NSCLC-N6 cells assessed as 4N chromosome levels at 1 ug/ml by DNA cytogram; type: functional, cell-based; method in brief: as §2

Structure (SMILES)	IC50 [1] [µg/mL]	IC50 [2] [µg/mL]	IC50 [3] [µg/mL]	Activity [4]	IC50 [5] [µg/mL]	IC50 [6] [µg/mL]	IC50 [7] [µg/mL]	T/C [8] [%]	Activity [9]	T/C [10] [%]	T/C [11] [%]	Activity [12]	Activity [13]
C/C=C/C(=O)C[C@H]1CC[C@H](C)[C@H](CC(=O)NC[C@H](O)[C@H](C)C(=O)NCCC[C@H]2O[C@@]3(CCC[C@@H](CC[C@H](C)/C=C(\C)C(C)=O)O3)CC[C@@H]2C)O1 [BISTRAMIDE C]	0.65 (≈ 0.925 µM)	0.05 (≈ 0.0711 µM)	0.05 (≈ 0.0711 µM)	Active	0.5 (≈ 0.711 µM)	0.02 (≈ 0.0285 µM)	0.06 (≈ 0.0854 µM)						
C/C=C/[C@H](O)CC1CCC(C)C(CC(=O)NCC(O)C(C)C(=O)NCCCC2OC3(CCCC(CCC(C)/C=C(\C)C(C)O)O3)CCC2C)O1 (stereo partly specified) [BISTRAMIDE D]	10 (≈ 14.1 µM)	3.43 (≈ 4.85 µM)	5.82 (≈ 8.23 µM)	Active	2.76 (≈ 3.9 µM)	0.36 (≈ 0.509 µM)	0.1 (≈ 0.141 µM)	53					
C/C=C/C(O)C/C=C/CC(C)C(O)CC(=O)NCC(O)C(C)C(=O)NCCCC1OC2(CCCC(CCC(C)/C=C(\C)C(C)O)O2)CCC1C (stereo unspecified) [BISTRAMIDE K]	> 10	3.23 (≈ 4.57 µM)	> 10		5.6 (≈ 7.92 µM)	0.57 (≈ 0.806 µM)	1.9 (≈ 2.69 µM)		Active	49			
C/C=C/C(=O)C[C@H]1CC[C@H](C)[C@H](CC(=O)NC[C@H](O)[C@H](C)C(=O)NCCC[C@H]2O[C@@]3(CCC[C@H](CC[C@H](C)/C=C(\C)[C@H](C)O)O3)CC[C@@H]2C)O1 [BISTRAMIDE A]	0.53 (≈ 0.752 µM)	0.03 (≈ 0.0426 µM)	0.05 (≈ 0.0709 µM)	Active	0.32 (≈ 0.454 µM)	0.2 (≈ 0.284 µM)	0.1 (≈ 0.142 µM)				118	Active	Active
CCCC(=O)CC1CCC(C)C(CC(=O)NCC(O)C(C)C(=O)NCCCC2OC3(CCCC(CCC(C)/C=C(\C)C(C)O)O3)CCC2C)O1 (stereo unspecified) [BISTRAMIDE B]	2.1 (≈ 2.97 µM)	0.32 (≈ 0.453 µM)	1.16 (≈ 1.64 µM)	Active	0.71 (≈ 1 µM)	0.2 (≈ 0.283 µM)	1.2 (≈ 1.7 µM)						
Sc1ncnc2nc[nH]c12 [MERCAPTOPURINE ANHYDROUS]	0.55 (≈ 3.61 µM)	0.79 (≈ 5.19 µM)	0.26 (≈ 1.71 µM)		0.87 (≈ 5.72 µM)	0.7 (≈ 4.6 µM)	0.8 (≈ 5.26 µM)						
